In ChEMBL document CHEMBL3272047, “3-N-Substituted aminomethyl derivatives of rifamycin SV. A convenient method of synthesis, cyclization of certain derivatives, and anticellular and antiviral activities of several derivatives” (J Med Chem, 1977):

Experiments:
[1] = test system: Moloney murine sarcoma virus; assay: Antiviral activity against Moloney murine sarcoma virus infected in mouse 3T3-FL cells assessed as inhibition of cellular focal transformation at highest nontoxic concentration after 5 days by microscopic analysis relative to control; format: functional
Method in brief: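 3T3FL cells seeded 1×10^5/dish in McCoy's 5A with 10% fetal calf serum, incubated overnight, primed with 25 µg/mL DEAE-dextran 20 min at room temperature, infected with ~100 FFU Moloney MSV (1 h adsorption, 37 °C); drug medium (0.25% Me2SO final) added, 5 days 37 °C without medium change; foci counted microscopically versus parallel control cultures.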

[2] = Cytotoxicity against mouse 3T3-FL cells after 24 to 120 hrs; format: cell-based; conditions: read-out: MNTD>75
Method in brief: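 Uninfected 3T3 cells exposed to drug (0.25% Me2SO final, matched controls); triplicate plates counted at 24, 48, 96 and 120 h to build growth curves. Highest nontoxic level defined as logarithmic growth rate ≥75% of untreated and total growth after 5 days ≥75% of control.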

With `CNCc1c2c(O)c3c(O)c(C)c4c(c3c1O)C(=O)[C@@](C)(O/C=C/[C@H](OC)[C@@H](C)[C@@H](OC(C)=O)[C@H](C)[C@H](O)[C@H](C)[C@@H](O)[C@@H](C)/C=C/C=C(/C)C(=O)N2)O4` the “inhibition (INH)” value [1] was 14% and the MNTC [2] was 1400 nM.

With `CCCNCc1c2c(O)c3c(O)c(C)c4c(c3c1O)C(=O)[C@@](C)(O/C=C/[C@H](OC)[C@@H](C)[C@@H](OC(C)=O)[C@H](C)[C@H](O)[C@H](C)[C@@H](O)[C@@H](C)/C=C/C=C(/C)C(=O)N2)O4` the “inhibition (INH)” value [1] was 10% and the MNTC [2] was 1300 nM.

In the case of `CO[C@H]1/C=C/O[C@@]2(C)Oc3c(C)c(O)c4c(O)c(c(CN)c(O)c4c3C2=O)NC(=O)/C(C)=C\C=C\[C@H](C)[C@H](O)[C@@H](C)[C@@H](O)[C@@H](C)[C@H](OC(C)=O)[C@@H]1C`, the “inhibition (INH)” value [1] is reported as 0% and the MNTC [2] is reported as 1400 nM.

In the case of `CO[C@H]1/C=C/O[C@@]2(C)Oc3c(C)c(O)c4c(O)c5c(c(O)c4c3C2=O)CN(C)C(=N5)/C(C)=C\C=C\[C@H](C)[C@H](O)[C@@H](C)[C@@H](O)[C@@H](C)[C@H](OC(C)=O)[C@@H]1C`, the “inhibition (INH)” value [1] is reported as 0% and the MNTC [2] is reported as 1400 nM.

With `CO[C@H]1/C=C/O[C@@]2(C)Oc3c(C)c(O)c4c(O)c5c(c(O)c4c3C2=O)CNC(=N5)/C(C)=C\C=C\[C@H](C)[C@H](O)[C@@H](C)[C@@H](O)[C@@H](C)[C@H](OC(C)=O)[C@@H]1C` the “inhibition (INH)” value [1] was 26% and the MNTC [2] was 1400 nM.
